Measurements from ChEMBL document CHEMBL3124924, “Bifunctional ethyl 2-amino-4-methylthiazole-5-carboxylate derivatives: synthesis and in vitro biological evaluation as antimicrobial and anticancer agents” (2014).
Values after ≈ are worked out from the molar mass of the structure shown.

Columns and labels:
Type in all cases: functional
[1] = system: Escherichia coli; test: Antibacterial activity against Escherichia coli ATCC 25922 assessed as growth inhibition at 1 mg/mL after 24 hrs by agar-cup diffusion method; details: ATCC 25922, 24 h, read-out: DIZ
In short: (§1)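 Agar-cup diffusion: 1 mL of 6 h broth culture seeded per 100 mL molten sterile agar at 45 °C and poured into plates. 8 mm cups cut, each filled with 0.1 mL of 1 mg/mL test solution. Incubated 37 °C for 24 h, 48 h for C. albicans. DMSO control per organism. Inhibition zone diameter in mm, mean of three measurements.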

[2] = system: LOX IMVI; test: Cytotoxicity against human LOXIMVI cells assessed as growth inhibition at 10 uM after 48 hrs by SRB assay; details: read-out: GI
In short: (§2)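 NCI-60 one-dose primary screen run by the NCI Drug Evaluation Branch across the full 60-line panel. Single high-dose treatment with 48 h continuous drug exposure. Cell growth estimated by sulforhodamine B protein staining. Results given as percent growth of treated cells and expressed as percentage growth inhibition.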

[3] = system: Candida albicans; test: Fungicidal activity against Candida albicans ATCC 10231 after 18 hrs; details: ATCC 10231, 18 h
In short: (§3)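 Continuation of the broth-dilution MIC test. A loopful from each tube without visible growth spread on a quarter of a Mueller-Hinton agar plate and incubated 18 h. Lowest concentration giving no growth on subculture taken as the MBC.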

[4] = system: Bacillus spizizenii; test: Bactericidal activity against Bacillus subtilis ATCC 6633 after 18 hrs; details: ATCC 6633, 18 h; in short: as §3
[5] = Cytotoxicity against human NCI-ADR-RES cells assessed as growth inhibition at 10 uM after 48 hrs by SRB assay; details: read-out: GI; in short: as §2
[6] = system: SR; test: Cytotoxicity against human SR cells assessed as growth inhibition at 10 uM after 48 hrs by SRB assay; details: read-out: GI; in short: as §2
[7] = system: MOLT-4; test: Cytotoxicity against human MOLT4 cells assessed as growth inhibition at 10 uM after 48 hrs by SRB assay; details: MOLT-4, 48 h, read-out: GI; in short: as §2
[8] = system: SN12C; test: Cytotoxicity against human SN12C cells assessed as growth inhibition at 10 uM after 48 hrs by SRB assay; details: read-out: GI; in short: as §2
[9] = system: Candida albicans; test: Antifungal activity against Candida albicans ATCC 10231 assessed as growth inhibition at 1 mg/mL after 48 hrs by agar-cup diffusion method; details: ATCC 10231, 48 h, read-out: DIZ; in short: as §1
[10] = system: HT-29; test: Cytotoxicity against human HT-29 cells assessed as growth inhibition at 10 uM after 48 hrs by SRB assay; details: HT-29, 48 h, read-out: GI; in short: as §2
[11] = system: SF-268; test: Cytotoxicity against human SF268 cells assessed as growth inhibition at 10 uM after 48 hrs by SRB assay; details: SF-268, 48 h, read-out: GI; in short: as §2
[12] = system: HOP-92; test: Cytotoxicity against human HOP92 cells assessed as growth inhibition at 10 uM after 48 hrs by SRB assay; details: HOP-92, 48 h, read-out: GI; in short: as §2
[13] = system: NCI-H322M; test: Cytotoxicity against human NCI-H322M cells assessed as growth inhibition at 10 uM after 48 hrs by SRB assay; details: read-out: GI; in short: as §2
[14] = system: SW-620; test: Cytotoxicity against human SW620 cells assessed as growth inhibition at 10 uM after 48 hrs by SRB assay; details: SW-620, 48 h, read-out: GI; in short: as §2
[15] = system: Candida albicans; test: Antifungal activity against Candida albicans ATCC 10231 assessed as growth inhibition after 48 hrs by two-fold serial dilution assay; details: ATCC 10231, 48 h
In short: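 Twofold serial broth dilution run on compounds giving inhibition zones of 13 mm or more. Organisms pre-grown in suitable broth at 37 °C, 24 h for bacteria and 48 h for fungi. Dilution series 200, 100, 50, 25, 12.5, 6.25. Each 5 mL tube inoculated with 0.1 mL and incubated 37 °C for 48 h. Tubes scored for presence or absence of growth.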

Row | MIC [15] [µg/mL] | Compound | zone of inhibition at 1000 µg/mL [1] [mm] | inhibition of growth at 10 µM [2] [%] | MFC [3] [µg/mL] | MBC [4] [µg/mL] | inhibition of growth at 10 µM [5] [%] | inhibition of growth at 10 µM [6] [%] | inhibition of growth at 10 µM [7] [%] | inhibition of growth at 10 µM [8] [%] | zone of inhibition at 1000 µg/mL [9] [mm] | inhibition of growth at 10 µM [10] [%] | inhibition of growth at 10 µM [11] [%] | inhibition of growth at 10 µM [12] [%] | inhibition of growth at 10 µM [13] [%] | inhibition of growth at 10 µM [14] [%]
1 | 25 (≈ 85.8 µM) | Cc1nc(NC(=O)Nc2ccccc2)sc1C(=O)NN | > 13 | 10.1 | 25 (≈ 85.8 µM) | 25 (≈ 85.8 µM) | 6.43 | 25.8 | < 10 | < 10 | > 13 | < 10 | < 10 | < 10 | 22 | < 10
2 | 100 (≈ 398 µM) | Cc1nc(N)sc1C(=O)Nc1ccc(F)cc1 | > 13 | < 10 | 100 (≈ 398 µM) | 50 (≈ 199 µM) | 2.36 | < 10 | < 10 | 3.01 | > 13 | < 10 | < 10 | < 10 | 2.56 | < 10
3 | 12.5 (≈ 38.4 µM) | Cc1nc(NC(=S)Nc2ccc(F)cc2)sc1C(=O)NN | > 13 | 6.73 | 12.5 (≈ 38.4 µM) | 12.5 (≈ 38.4 µM) | 10 | < 10 | < 10 | 2.43 | > 13 | < 10 | < 10 | 33.7 | 15.1 | 6.48
4 |  | CCOC(=O)c1sc(NC(=O)c2cc(OC)c(OC)c(OC)c2)nc1C | > 13 | 3.7 |  | 50 (≈ 131 µM) | 4.66 | 21 | 12.4 | 7.38 | > 13 | < 10 | 3.75 | 53.1 | < 10 | < 10
5 | 25 (≈ 81.9 µM) | CCOC(=O)c1sc(NC(=O)Nc2ccccc2)nc1C | > 13 | 4.13 | 25 (≈ 81.9 µM) | 50 (≈ 164 µM) | 13.9 | 14.3 | 23.7 | 4.19 | > 13 | 24.1 | 4.88 | 64.2 | < 10 | 2.85
6 |  | CCOC(=O)c1sc(NC(=O)NC2CCCCC2)nc1C | > 13 | 13 |  | 100 (≈ 321 µM) | 8.96 | 35.3 | 12.3 | 5.62 | > 13 | 15.5 | 12.6 | 53.9 | < 10 | 7.5
7 | 50 (≈ 168 µM) | Cc1nc(NC(=O)NC2CCCCC2)sc1C(=O)NN | > 13 | 7.54 | 100 (≈ 336 µM) | 100 (≈ 336 µM) | 3.01 | < 10 | < 10 | < 10 | > 13 | 5.51 | < 10 | 82.8 | < 10 | < 10
8 |  | CCOC(=O)c1sc(NS(=O)(=O)c2ccccc2)nc1C | > 13 | < 10 |  | 100 (≈ 306 µM) | < 10 | < 10 | 24.4 | < 10 | > 13 | < 10 | < 10 | < 10 | < 10 | < 10
